The source made the active and inactive calls. The rule behind the calls is not given here.
Columns and labels:
FM3A [1] = experiment: Inhibit growth of FM3A cells by 50%; type: functional, cell-based; settings: Mus musculus
Procedure, shortened: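 FM3A cells were grown in ES medium with 2% heat-inactivated FBS at 37 °C under 5% CO2, seeded at about 5 × 10^4 cells/mL, and exposed to a range of drug concentrations. Cells were counted electronically after 48 h. IC50 is the concentration that reduces growth rate by 50% of control.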

P388 [2] = experiment: Tested in vivo for the antitumor activity against P388 in mice after intraperitoneal administration of 100 mg/kg dose; T/C= treated/control; type: functional, Mus musculus
[3] = Inhibit growth of KB cells by 50%; type: functional, cell-based; settings: Homo sapiens
FM3A [4] = experiment: Ability to induce dNTP pool imbalance at 41 uM dose was tested; significant imbalance in the intracellular dNTP pool in FM3A cells; type: functional, cell-based; settings: Mus musculus
P388 [5] = experiment: Compound was tested in vivo for the antitumor activity against P388 leukemia cells in mice after intraperitoneal administration of 12.5 mg/kg dose; T/C= treated/control
P388 [6] = experiment: Compound was tested in vivo for the antitumor activity against P388 in mice after intraperitoneal administration of 6.3 mg/kg dose; T/C= treated/control; type: functional, Mus musculus
P388 [7] = experiment: Compound was tested in vivo for the antitumor activity against P388 in mice after intraperitoneal administration of 3.1 mg/kg dose; T/C= treated/control; type: functional, Mus musculus
P388 [8] = experiment: Tested in vivo for the antitumor activity against P388 in mice after intraperitoneal administration of 200 mg/kg dose; T/C= treated/control; type: functional, Mus musculus
FM3A [9] = experiment: Ability to induce dNTP pool imbalance at 16.4 uM dose was tested; significant imbalance in the intracellular dNTP pool in FM3A cells; settings: Mus musculus
P388 [10] = experiment: Tested in vivo for the antitumor activity against P388 leukemia cells in mice after intraperitoneal administration of 400 mg/kg dose; T/C= treated/control; type: functional, Mus musculus
FM3A [11] = experiment: Compound''s ability to induce dNTP pool imbalance at 6.1 uM dose was tested; significant imbalance in the intracellular dNTP pool in FM3A cells; type: functional, cell-based; settings: Mus musculus
P388 [12] = settings: Mus musculus
P388 [13] = experiment: Compound was tested in vivo for the antitumor activity against P388 in mice after intraperitoneal administration of 50 mg/kg dose; T/C= treated/control; type: functional, Mus musculus
P388 [14] = experiment: Compound was tested in vivo for the antitumor activity against P388 in mice after intraperitoneal administration of 25 mg/kg dose; T/C= treated/control; type: functional, Mus musculus
P388 [15] = experiment: Compound was tested in vivo for the antitumor activity against P388 leukemia cells in mice after intraperitoneal administration of 100 mg/kg dose; T/C= treated/control; type: functional, Mus musculus
FM3A [16] = experiment: Ability to induce dNTP pool imbalance at 15.0 uM dose was tested; significant imbalance in the intracellular dNTP pool in FM3A cells; settings: Mus musculus
FM3A [17] = experiment: Ability to induce dNTP pool imbalance at 7.3 uM dose was tested; significant imbalance in the intracellular dNTP pool in FM3A cells; settings: Mus musculus
P388 [18] = experiment: Compound was tested in vivo for the antitumor activity against P388 in mice after intraperitoneal administration of 20 mg/kg dose; T/C= treated/control; type: functional, Mus musculus
P388 [19] = experiment: Compound was tested in vivo for the antitumor activity against P388 in mice after intraperitoneal administration of 10 mg/kg dose; T/C= treated/control; type: functional, Mus musculus
FM3A [20] = experiment: Ability to induce dNTP pool imbalance at 3.5 uM dose was tested; significant imbalance in the intracellular dNTP pool in FM3A cells; settings: Mus musculus
P388 [21] = experiment: Compound was tested in vivo for the antitumor activity against P388 leukemia cells in mice after intraperitoneal administration of 40 mg/kg dose; T/C= treated/control; type: functional, Mus musculus
P388 [22] = experiment: Compound was tested in vivo for the antitumor activity against P388 in mice after intraperitoneal administration of 400 mg/kg dose; T/C= treated/control; type: functional, Mus musculus
FM3A [23] = experiment: Ability to induce dNTP pool imbalance at 7.9 uM dose was tested; significant imbalance in the intracellular dNTP pool in FM3A cells; settings: Mus musculus
P388 [24] = experiment: Compound was tested in vivo for the antitumor activity against P388 leukemia cells in mice after intraperitoneal administration of 25 mg/kg dose; T/C= treated/control; type: functional, Mus musculus
P388 [25] = experiment: Compound was tested in vivo for the antitumor activity against P388 in mice after intraperitoneal administration of 12.5 mg/kg dose; T/C= treated/control; type: functional, Mus musculus
FM3A [26] = experiment: Ability to induce dNTP pool imbalance at 9.0 uM dose was tested; significant imbalance in the intracellular dNTP pool in FM3A cells; settings: Mus musculus
P388 [27] = experiment: Compound was tested in vivo for the antitumor activity against P388 leukemia cells in mice after intraperitoneal administration of 5 mg/kg dose; T/C= treated/control; type: functional, Mus musculus
P388 [28] = experiment: Compound was tested in vivo for the antitumor activity against P388 in mice after intraperitoneal administration of 2.5 mg/kg dose; T/C= treated/control; type: functional, Mus musculus
P388 [29] = experiment: Compound was tested in vivo for the antitumor activity against P388 in mice after intraperitoneal administration of 0.6 mg/kg dose; T/C= treated/control; type: functional, Mus musculus

SMILES | IC50 (FM3A [1]) [nM] | T/C (P388 [2]) [%] | IC50 [3] [nM] | Imbalance (FM3A [4]) | T/C (P388 [8]) [%] | T/C (P388 [10]) [%] | other results
Oc1cccc2cccnc12 [OXYQUINOLINE] | 2100 | 92 | < 2100 | significant imbalance in the intracellular dNTP pool in FM3A cells | – | – | –
COc1ccc(C(c2ccc3cccnc3c2O)c2ccc3cccnc3c2O)cc1 | 10 | – | < 700 | significant imbalance in the intracellular dNTP pool in FM3A cells | – | – | T/C (P388 [5]): 164%; T/C (P388 [6]): 128%; T/C (P388 [7]): 111%
CC(C)c1ccc(SCCSc2ccc(C(C)C)cc(=O)c2O)c(O)c(=O)c1 | 4800 | 151 | 1600 | – | 171 | 80 | Imbalance (FM3A [9]): significant imbalance in the intracellular dNTP pool in FM3A cells
CCOC(c1ccc(OC)cc1)c1ccc(C(C)C)cc(=O)c1O (stereo not given) | 1100 | – | 1600 | – | 140 | 140 | Imbalance (FM3A [11]): significant imbalance in the intracellular dNTP pool in FM3A cells
COc1ccc(C(c2ccc(C(C)C)cc(OC)c2=O)c2ccc(C(C)C)cc(OC)c2=O)cc1 | 14100 | – | 114000 | – | – | – | T/C (P388 [12]): inactive
CC(C)C1=CC(=O)C(=O)/C(=C2/C=CC(C(C)C)=CC(O)=C2O)C=C1 | 3700 | – | 9500 | significant imbalance in the intracellular dNTP pool in FM3A cells | – | – | T/C (P388 [13]): 171%; T/C (P388 [14]): 152%; T/C (P388 [15]): 143%
CC(C)c1ccc(CCc2ccc(C(C)C)cc(=O)c2O)c(O)c(=O)c1 | 1200 | – | 8000 | – | – | – | T/C (P388 [6]): 121%; Imbalance (FM3A [16]): significant imbalance in the intracellular dNTP pool in FM3A cells; T/C (P388 [14]): 150%; T/C (P388 [15]): 165%
CC(C)c1ccc(CCCCCCc2ccc(C(C)C)cc(=O)c2O)c(O)c(=O)c1 | 900 | 128 | 1500 | – | 80 | 70 | Imbalance (FM3A [17]): significant imbalance in the intracellular dNTP pool in FM3A cells; T/C (P388 [13]): 137%; T/C (P388 [14]): 110%
COc1ccc(C(c2oc(CO)cc(=O)c2O)c2oc(CO)cc(=O)c2O)cc1 | > 249000 | – | > 249000 | – | – | – | T/C (P388 [12]): inactive
CC(C)c1ccc(CCCCCCCCc2ccc(C(C)C)cc(=O)c2O)c(O)c(=O)c1 | 900 | 107 | 4300 | significant imbalance in the intracellular dNTP pool in FM3A cells | 110 | 110 | –
CC(C)c1ccc(COCc2ccc(C(C)C)cc(=O)c2O)c(O)c(=O)c1 | 80 | – | 6200 | – | – | – | T/C (P388 [18]): 186%; T/C (P388 [19]): 164%; Imbalance (FM3A [20]): significant imbalance in the intracellular dNTP pool in FM3A cells; T/C (P388 [21]): 156%
CC(C)c1ccc(CCCCCCCCCCCCc2ccc(C(C)C)cc(=O)c2O)c(O)c(=O)c1 | 1300 | 106 | 27300 | significant imbalance in the intracellular dNTP pool in FM3A cells | 107 | – | T/C (P388 [22]): 105%
CC(C)c1ccc(Cc2ccc(C(C)C)cc(=O)c2O)c(O)c(=O)c1 | 1000 | – | < 900 | – | – | – | T/C (P388 [6]): 137%; Imbalance (FM3A [23]): significant imbalance in the intracellular dNTP pool in FM3A cells; T/C (P388 [24]): 123%; T/C (P388 [25]): 152%
CC(C)c1ccc(SCCCSc2ccc(C(C)C)cc(=O)c2O)c(O)c(=O)c1 | – | 93 | 1600 | – | 131 | 169 | –
COc1ccc(C(c2ccc(C(C)C)cc(=O)c2O)c2ccc(C(C)C)cc(=O)c2O)cc1 | 400 | – | 1100 | – | – | – | Imbalance (FM3A [26]): significant imbalance in the intracellular dNTP pool in FM3A cells; T/C (P388 [27]): 173%; T/C (P388 [28]): 134%; T/C (P388 [29]): 127%
CC(C)c1cccc(=O)c(O)c1 [HINOKITIOL] | 1100 | – | 3500 | significant imbalance in the intracellular dNTP pool in FM3A cells | – | – | T/C (P388 [10]; Mus musculus): inactive
